# From ChEMBL document CHEMBL4325875, “Computer-aided design, synthesis and biological characterization of novel inhibitors for PKMYT1” (Eur J Med Chem, 2019)
# Key:
# [1] = molecular target: T1, Membrane-associated tyrosine- and threonine-specific cdc2-inhibitory kinase (Homo sapiens) (UniProt Q99640); test: Displacement of (6-FAM)KI(pY)VV from PKMYT1 kinase domain (unknown origin) at 20 uM by fluorescence polarization binding assay relative to control
# T1 sequence (whole entry): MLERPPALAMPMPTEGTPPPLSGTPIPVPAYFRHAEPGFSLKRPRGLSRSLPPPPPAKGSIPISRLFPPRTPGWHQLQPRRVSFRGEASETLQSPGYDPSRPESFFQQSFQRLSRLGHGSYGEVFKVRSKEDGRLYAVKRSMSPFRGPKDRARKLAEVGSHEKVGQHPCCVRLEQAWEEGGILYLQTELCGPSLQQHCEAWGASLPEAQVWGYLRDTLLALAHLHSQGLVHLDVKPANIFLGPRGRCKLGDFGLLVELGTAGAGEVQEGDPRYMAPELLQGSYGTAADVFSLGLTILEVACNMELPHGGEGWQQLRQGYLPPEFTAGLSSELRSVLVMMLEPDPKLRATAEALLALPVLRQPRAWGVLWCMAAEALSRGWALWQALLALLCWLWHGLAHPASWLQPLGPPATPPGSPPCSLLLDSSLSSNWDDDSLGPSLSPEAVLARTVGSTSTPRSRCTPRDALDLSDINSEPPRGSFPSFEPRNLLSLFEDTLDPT
# Summary of the method: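 PKMYT1 kinase domain (recombinantly expressed and purified) used in a fluorescence anisotropy binding assay with a fluorescently labelled ATP-competitive tracer. Each compound screened at 20 μM in triplicate. Dasatinib 10 μM served as inhibitory control and 1% DMSO as vehicle control. Compounds giving >60% tracer displacement were retested at 20 and 5 μM in triplicate.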
# [2] = molecular target: T2, Membrane-associated tyrosine- and threonine-specific cdc2-inhibitory kinase (Homo sapiens, UniProt Q99640); test: […] from PKMYT1 kinase domain (unknown origin) by fluorescence polarization binding assay
# T2 sequence (Q99640 whole entry): T1 sequence (whole entry)
# [3] = molecular target: T2, Membrane-associated tyrosine- and threonine-specific cdc2-inhibitory kinase; test: Displacement of (6-FAM)KI(pY)VV from full length PKMYT1 (unknown origin) by fluorescence polarization immuno assay
# Summary of the method: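 Full-length PKMYT1, expressed and purified, was tested in the fluorescence polarization-based activity assay (FPIA) to give IC50 and Ki. Controls were 10 μM dasatinib and 1% DMSO. Anisotropy r was calculated, and Δr was taken as the difference between the PKMYT1 reaction and the reaction without PKMYT1. Data are given as means ± SEM.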
Compound,inhibition [1] [%],IC50 [2] [µM],IC50 [3] [µM],Ki [2] [µM]
Cc1ccc(Nc2nc(Nc3ccc(N4CCOCC4)cc3)ncc2Br)cc1O,26.7,–,–,–
Cc1ccc(Nc2nc(Nc3ccc(N4CCOCC4)cc3)ncc2OCc2ccccc2)cc1O,< 10,–,–,–
Cc1cc(Nc2ncc3cc(-c4c(Cl)cccc4Cl)c(=O)n(C)c3n2)ccc1F,–,–,–,1.35
Oc1cccc(Nc2nc(Nc3ccc(N4CCOCC4)cc3)ncc2Cl)c1,75,6.03,0.617,–
Oc1cccc(Nc2nc(Nc3ccc(N4CCOCC4)cc3)ncc2Br)c1,21.1,–,–,–
Oc1cccc(Nc2nc(Nc3ccc(N4CCOCC4)cc3)nc3c2SCC3)c1,< 10,–,–,–
Oc1ccc(Cl)c(Nc2nc(Nc3ccc(N4CCOCC4)cc3)ncc2Cl)c1,< 10,–,–,–

# The remaining lines, values ahead:
inhibition [1] [%],IC50 [2] [µM],IC50 [3] [µM],Ki [2] [µM],Compound
100,9.33,0.309,–,COc1cnc(Nc2ccc(N3CCOCC3)cc2)nc1Nc1ccc(C)c(O)c1
13,–,–,–,CSc1cnc(Nc2ccc(N3CCOCC3)cc2)nc1Nc1cc(C)ccc1Cl
100,6.03,1.55,–,CSc1cnc(Nc2ccc(N3CCOCC3)cc2)nc1Nc1cccc(O)c1
100,6.31,0.955,–,CNC(=O)c1ccccc1Nc1nc(Nc2ccc(N3CCOCC3)cc2)ncc1OC
< 10,–,–,–,Cc1cnc(Nc2ccc(N3CCOCC3)cc2)nc1Nc1cccc(O)c1
39.7,–,–,–,COc1ccc(Nc2nc(Nc3ccc(N4CCOCC4)cc3)ncc2OC)cc1O
< 10,–,–,–,Cc1cnc(Nc2ccc(N3CCOCC3)cc2)nc1Nc1cc(O)ccc1Cl
27,–,–,–,COc1ccc(Nc2nc(Nc3ccc(N4CCOCC4)cc3)ncc2Br)cc1O
74.8,–,–,–,COc1cnc(Nc2ccc(N3CCOCC3)cc2)nc1Nc1cccc(O)c1
